In publication PMC10472104 (Clinical Cancer Research, 2023):
“Also recorded” adds a separate entry of the source.

Assays:
Format in all cases: cell-based, human
[1] = system: γH2AX in TC32 cells; assay: γH2AX expression by Western blotting; settings: TC32, 24 hours
In short: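 Cells grown to 70–80% confluency in six-well plates, settled overnight, serum-starved 24 h, then given DMSO or increasing concentrations of test compound for 24 h. Lysates were transferred to nitrocellulose and blocked. Blots were probed overnight at 4°C with rabbit anti-phospho-H2AX (Ser139) and anti-total H2AX, then 1 h at room temperature with IRDye800CW anti-rabbit, and scanned on an Odyssey imager.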

[2] = system: γH2AX foci in CHLA10 cells; assay: γH2AX foci by immunofluorescence and confocal microscopy; settings: CHLA10, increasing doses, 24 hours
In short: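 Cells were fixed in 4% paraformaldehyde 30 min at room temperature and permeabilized with 0.5% Triton-X. They were probed overnight at 4°C with rabbit anti-phospho-H2AX (Ser139), then Alexa Fluor 488 anti-rabbit, and DAPI-mounted. Foci were counted from confocal images.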

[3] = system: γH2AX in CHLA10 cells; assay: γH2AX expression by Western blotting; settings: CHLA10, 24 hours
[4] = system: TC32 and CHLA10 spheroids; assay: 3D spheroid assays, comparison across both models; settings: 4 days
[5] = system: CHLA10 cells; assay: Cell-cycle analysis; settings: CHLA10 (Fig. 3B)
[6] = system: TC32 cells; assay: Cell-cycle analysis; settings: TC32 (Fig. 3A)

Compound	γH2AX expression with increasing doses [1]	γH2AX foci formation [2]	γH2AX expression with increasing doses [3]	spheroid activity compared with kt-3283 [4]	cell-cycle arrest induced [5]	cell-cycle arrest induced [6]
O=C(c1cc(Cc2n[nH]c(=O)c3ccccc23)ccc1F)N1CCN(C(=O)C2CC2)CC1 [olaparib]	induced γH2AX expression in a dose-dependent manner	dose-dependent γH2AX foci formation	induced γH2AX expression in a dose-dependent manner			
Cn1ncnc1[C@H]1c2n[nH]c(=O)c3cc(F)cc(c23)N[C@@H]1c1ccc(F)cc1 [talazoparib]				equivalent activity; also recorded: equivalent efficacy		
O=C(CCCCCCC(=O)Nc1ccccc1)NO [vorinostat]	induced γH2AX expression in a dose-dependent manner	milder DNA damage foci formation	induced γH2AX expression in a dose-dependent manner		G0/G1 cell-cycle arrest	G0/G1 cell-cycle arrest
